# In PubChem BioAssay AID504331 (Broad Institute, 2011):
# Values joined by “and” are separate entries in the source; they are usually repeats but may differ in a detail not shown here. Equal values may be shown once. Active and inactive are the calls of the source.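 Rule for the calls: active = compounds that lower cell viability with a fitted AC50 at most ten times their top valid dose; inconclusive = flat fit showing 30 to 70 percent loss, or poor fit; inactive = the rest.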
# Tested on: U2OS HRE-luc cells viability, CellTiter-Glo luminescence
# Test: toxicity in U2OS HRE-luc cells, iron medium, dose response, cytotoxicity control for HIF pathway activator project, iron-supplemented medium, dry powder (AID 504331)
# Conditions: not given
# In short: (§1)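 Assay system – U2OS HRE-luciferase reporter cells · Input – 6,000 cells/well · Medium – phenol red-free DMEM, 10% FBS, 50 µM final ferric nitrate · Timing – cells plated 24 h before dosing, 24 h compound exposure at 37 °C · Technique – CellTiter-Glo luminescence for cell viability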
row,SMILES,AC50
1,Oc1ccc(CN2CCC3CCCCC3C2)c2cccnc12 (centres undefined),22.5 µM
2,c1ccc(-c2csc(Nc3nc(-c4ccccn4)nnc3-c3ccccc3)n2)cc1,> 38 µM (inactive)
3,CC1CN(Cc2ccc(O)c3ncccc23)CC(C)O1 (centres undefined),15.6 µM
4,OCC1CCN(Cc2ccc(O)c3ncccc23)CC1,2.54 µM
5,c1ccc(-c2nnc(-c3ccccn3)nc2N2CCC(c3ccccc3)C2)cc1 (centres undefined),13.6 µM
6,Oc1ccc(CNC2Cc3ccccc3C2)c2cccnc12,22.5 µM
7,Oc1ccc(CN2CCc3ccccc3C2)c2cccnc12,23.3 µM and 24.6 µM
8,c1ccc(-c2nnc(-c3ccccn3)nc2NCc2ccccn2)cc1,> 38 µM (inactive)
9,O=C(NC1CCc2ccccc2C1)c1cc(-c2ccccc2)on1 (centres undefined),> 38 µM (inactive)
10,O=C(c1cc(-c2ccccc2)on1)N1CCN(c2ccncc2)CC1,> 38 µM (inactive)
11,C[C@@H](Nc1nc(-c2ccccn2)nnc1-c1ccccc1)C1CCCCC1,32 µM
12,Cn1c(-c2ccccc2)cnc1Nc1nc(-c2ccccn2)nnc1-c1ccccc1,> 38 µM (inactive)
13,COc1ccccc1N1CCN(Cc2ccc(O)c3ncccc23)CC1,33.2 µM
14,Oc1ccc(CNC2CCc3ccccc32)c2cccnc12 (centres undefined),35.7 µM

# Tested on: not listed separately
# Test: as above
# Conditions: U2OS HRE-luc cells viability, CellTiter-Glo luminescence; at 38 µM (top of the series)
# In short: as §1
row,SMILES,"activity change, negative = cytotoxicity"
1,CN1CCN(c2nc(-c3ccccn3)nnc2-c2ccccc2)CC1,-22.1% (inactive)
2,CN(C)c1nc(-c2ccccn2)nnc1-c1ccccc1,13.9% (inactive)
3,c1ccc(-c2nnc(-c3ccccn3)nc2N2CCC(N3CCOCC3)CC2)cc1,5.36% (inactive)
4,O=C(Nc1cnc2ccccc2c1)c1cc(-c2ccccc2)on1,-0.953% (inactive)
5,c1ccc(-c2cccc(CNc3nc(-c4ccccn4)nnc3-c3ccccc3)c2)cc1,-2.48% (inactive)
6,C=CCNc1nc(-c2ccccn2)nnc1-c1ccccc1,6.06% (inactive)
7,O=C(NCCCN1CCOCC1)c1cc(-c2ccccc2)on1,11% (inactive)
8,c1ccc(-c2nnc(-c3ccccn3)nc2NCCCN2CCOCC2)cc1,9.59% (inactive)
9,O=C(NCCCO)c1cc(-c2ccccc2)on1,-4.34% (inactive)
10,O=C(Nc1ccc2ccccc2n1)c1cc(-c2ccccc2)on1,13% (inactive)
11,c1ccc(-c2nnc(-c3ccccn3)nc2NCC2CCOCC2)cc1,5.99% (inactive)
12,CN(C)CCNC(=O)c1cc(-c2ccccc2)on1,11% (inactive)
13,c1ccc(-c2nnc(-c3ccccn3)nc2NCCN2CCOCC2)cc1,-5.86% (inactive)
14,OCCCNc1nc(-c2ccccn2)nnc1-c1ccccc1,12.8% (inactive)
15,c1ccc(CNc2nc(-c3ccccn3)nnc2-c2ccccc2)cc1,0.83% (inactive)
16,c1ccc(-c2nnc(Nc3nc(-c4ccccn4)nnc3-c3ccccc3)s2)cc1,5.32% (inactive)
17,CC(C)(C)OC(=O)N1CCN(Cc2ccc(O)c3ncccc23)CC1,8.63% (inactive)
18,c1ccc(-c2nnc(-c3ccccn3)nc2NCc2cccnc2)cc1,17% (inactive)
19,Cc1cccc(CNC(=O)c2cc(-c3ccccc3)on2)c1,-4.42% (inactive)
20,O=C(NCC1CCCCC1)c1cc(-c2ccccc2)on1,-8.74% (inactive)
21,O=C(Nc1nc(-c2ccccc2)cs1)c1cc(-c2ccccc2)on1,8.59% (inactive)
22,O=C(c1cc(-c2ccccc2)on1)N1CCC(N2CCOCC2)CC1,5.61% (inactive)
23,c1ccc(-c2nnc(-c3ccccn3)nc2N2CCC(C3CCCCC3)C2)cc1 (centres undefined),0.423% (inactive)
24,O=C(Nc1ncc(-c2ccccc2)o1)c1cc(-c2ccccc2)on1,1.13% (inactive)
25,O=C(Nc1cn2ccccc2n1)c1cc(-c2ccccc2)on1,15.5% (inactive)
26,CCCCNC(=O)c1cc(-c2ccccc2)on1,5.24% (inactive)
27,Cc1cccc(CNc2nc(-c3ccccn3)nnc2-c2ccccc2)c1,-8.02% (inactive)
28,O=C(NCC1CC1)c1cc(-c2ccccc2)on1,20.9% (inactive)

row,SMILES,"activity change, negative = cytotoxicity"
1,O=C(c1cc(-c2ccccc2)on1)N1CCC(CO)CC1,7.47% (inactive)
2,Cn1c(NC(=O)c2cc(-c3ccccc3)on2)nc2ccccc21,15.8% (inactive)
3,N#CC1(c2ccccc2)CCN(Cc2ccc(O)c3ncccc23)CC1,10.7% (inactive)
4,Cc1ccccc1CNc1nc(-c2ccccn2)nnc1-c1ccccc1,-20% (inactive)
5,O=C(Nc1ncc2ccccc2n1)c1cc(-c2ccccc2)on1,-12.2% (inactive)
6,Cc1ccc(NC(=O)c2cc(-c3ccccc3)on2)cn1,-4.1% (inactive)
7,c1ccc(-c2nnc(-c3ccccn3)nc2NCC2CC2)cc1,4.24% (inactive)
8,O=C(NC1Cc2ccccc2C1)c1cc(-c2ccccc2)on1,-12.2% (inactive)
9,Cn1c(-c2ccccc2)cnc1NC(=O)c1cc(-c2ccccc2)on1,-7.51% (inactive)
10,Cc1ccc(CNC(=O)c2cc(-c3ccccc3)on2)cc1,-12.1% (inactive)
11,O=C(Nc1nc2ccccc2s1)c1cc(-c2ccccc2)on1,11.3% (inactive)
12,O=C(c1cc(-c2ccccc2)on1)N1CCc2cccnc21,-7.82% (inactive)
13,O=C(c1cc(-c2ccccc2)on1)N1CCC(N2CCCC2)CC1,-1.03% (inactive)
14,O=C(NCCCCO)c1cc(-c2ccccc2)on1,1.09% (inactive)
15,CC(C)(C)CCNc1nc(-c2ccccn2)nnc1-c1ccccc1,-21.1% (inactive)
16,O=C(NCc1ccccc1)c1cc(-c2ccccc2)on1,6.28% (inactive)
17,CN1CCN(C(=O)c2cc(-c3ccccc3)on2)CC1,2.12% (inactive)
18,O=C(NCCN1CCOCC1)c1cc(-c2ccccc2)on1,12.9% (inactive)
19,CC(C)(C)CCNC(=O)c1cc(-c2ccccc2)on1,-4% (inactive)
20,Oc1ccc(CN2CCC(Cc3ccccc3)CC2)c2cccnc12,-1.73% (inactive)
21,O=C(Nc1nnc(-c2ccccc2)s1)c1cc(-c2ccccc2)on1,13.2% (inactive)
22,O=C(NCCN1CCCCC1)c1cc(-c2ccccc2)on1,14% (inactive)
23,Cc1ccccc1CNC(=O)c1cc(-c2ccccc2)on1,4.84% (inactive)
24,c1ccc(-c2nnc(-c3ccccn3)nc2N2CCN(c3ccncc3)CC2)cc1,7.73% (inactive)
25,O=C(NCCCn1ccnc1)c1cc(-c2ccccc2)on1,-7.58% (inactive)
26,c1ccc(-c2nnc(-c3ccccn3)nc2NCCc2ccccn2)cc1,-1.62% (inactive)
27,Cc1cccc(NC(=O)c2cc(-c3ccccc3)on2)n1,-3.67% (inactive)
